We go through six molecules from ChEMBL document CHEMBL3603823, “Ethylenedioxy homologs of N-methyl-(3,4-methylenedioxyphenyl)-2-aminopropane (MDMA) and its corresponding cathinone analog methylenedioxymethcathinone: Interactions with transporters for serotonin, dopamine, and norepinephrine” (Bioorg Med Chem, 2015).

Type in all cases: subcellular
Assay [1] addresses Sodium-dependent dopamine transporter (Rattus norvegicus) (UniProt P23977). Put plainly: Binding affinity to DAT in Sprague-Dawley rat brain synaptosomes assessed as induction of [3H]MPP+ release by liquid scintillation counting method relative to control. In outline: (§1)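 Release measured in rat synaptosomes preloaded 1 h with 5 nM [3H]5-HT (SERT) or 9 nM [3H]MPP+ (NET, DAT), with reserpine and unlabeled blockers; test drug 10–10,000 nM. Efficacy is % of maximal release, defined as release by tyramine: 100 μM for SERT, 10 μM for DAT and NET. Filtration and scintillation counting; n = 3–4 experiments in triplicate.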

Assay [2] addresses Sodium-dependent serotonin transporter (Rattus norvegicus) (UniProt P31652). Put plainly: Binding affinity to SERT in Sprague-Dawley rat brain synaptosomes assessed as induction of [3H]5-HT release by liquid scintillation counting method relative to control. The essentials: as §1
In assay [3] the target is Sodium-dependent serotonin transporter (Rattus norvegicus, UniProt P31652). Put plainly: Binding affinity to SERT in Sprague-Dawley rat brain synaptosomes assessed as induction of [3H]5-HT release by liquid scintillation counting method. The essentials: (§2)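 Rat synaptosomes with 1 μM reserpine in all buffers; SERT and NET from whole brain minus caudate and cerebellum (900 μg/mL protein), DAT from caudate (90 μg/mL). Preloaded 1 h in Krebs-phosphate buffer with 5 nM [3H]5-HT (SERT) or 9 nM [3H]MPP+ (NET, DAT), with unlabeled blockers of competing transporters. Eight-point curves, 10–10,000 nM, triplicate, 3 occasions. Filtration, scintillation counting; EC50 by non-linear regression.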
Chain of Sodium-dependent serotonin transporter (P31652 whole entry): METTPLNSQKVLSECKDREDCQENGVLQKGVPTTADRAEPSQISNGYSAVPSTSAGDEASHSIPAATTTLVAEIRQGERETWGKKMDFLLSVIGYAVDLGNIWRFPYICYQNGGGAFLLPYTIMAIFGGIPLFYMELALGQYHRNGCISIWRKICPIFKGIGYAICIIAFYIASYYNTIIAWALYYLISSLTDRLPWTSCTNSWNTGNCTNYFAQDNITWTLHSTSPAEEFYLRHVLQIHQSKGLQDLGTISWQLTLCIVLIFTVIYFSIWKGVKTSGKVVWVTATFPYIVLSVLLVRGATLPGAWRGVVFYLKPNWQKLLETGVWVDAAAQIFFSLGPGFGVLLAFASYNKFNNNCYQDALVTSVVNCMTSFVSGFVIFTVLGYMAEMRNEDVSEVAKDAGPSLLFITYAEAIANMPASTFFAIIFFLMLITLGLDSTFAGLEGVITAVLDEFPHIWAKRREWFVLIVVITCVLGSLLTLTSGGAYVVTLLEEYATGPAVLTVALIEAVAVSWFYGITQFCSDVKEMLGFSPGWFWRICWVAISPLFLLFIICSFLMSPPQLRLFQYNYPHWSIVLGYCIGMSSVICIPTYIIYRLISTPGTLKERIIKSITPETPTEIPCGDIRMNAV

For assay [4], the species on record is Rattus norvegicus. Put plainly: Binding affinity to NET in Sprague-Dawley rat brain synaptosomes assessed as induction of [3H]MPP+ release by liquid scintillation counting method relative to control. The essentials: as §1
The target of assay [5] is Sodium-dependent dopamine transporter (Rattus norvegicus, UniProt P23977). Put plainly: Binding affinity to DAT in Sprague-Dawley rat brain synaptosomes assessed as induction of [3H]MPP+ release by liquid scintillation counting method. The essentials:
as §2

Assay [6] in a line: Binding affinity to NET in Sprague-Dawley rat brain synaptosomes assessed as induction of [3H]MPP+ release by liquid scintillation counting method. In outline:
as §2

The species named for assay [7] is Rattus norvegicus. In words: Selectivity index, ratio of EC50 for DAT in Sprague-Dawley rat brain synaptosomes to EC50 for SERT in Sprague-Dawley rat brain synaptosomes.
The species entered for assay [8] is Rattus norvegicus. In words: Selectivity index, ratio of EC50 for NET in Sprague-Dawley rat brain synaptosomes to EC50 for SERT in Sprague-Dawley rat brain synaptosomes.

Chain of Sodium-dependent dopamine transporter (Rattus norvegicus) (P23977 whole entry): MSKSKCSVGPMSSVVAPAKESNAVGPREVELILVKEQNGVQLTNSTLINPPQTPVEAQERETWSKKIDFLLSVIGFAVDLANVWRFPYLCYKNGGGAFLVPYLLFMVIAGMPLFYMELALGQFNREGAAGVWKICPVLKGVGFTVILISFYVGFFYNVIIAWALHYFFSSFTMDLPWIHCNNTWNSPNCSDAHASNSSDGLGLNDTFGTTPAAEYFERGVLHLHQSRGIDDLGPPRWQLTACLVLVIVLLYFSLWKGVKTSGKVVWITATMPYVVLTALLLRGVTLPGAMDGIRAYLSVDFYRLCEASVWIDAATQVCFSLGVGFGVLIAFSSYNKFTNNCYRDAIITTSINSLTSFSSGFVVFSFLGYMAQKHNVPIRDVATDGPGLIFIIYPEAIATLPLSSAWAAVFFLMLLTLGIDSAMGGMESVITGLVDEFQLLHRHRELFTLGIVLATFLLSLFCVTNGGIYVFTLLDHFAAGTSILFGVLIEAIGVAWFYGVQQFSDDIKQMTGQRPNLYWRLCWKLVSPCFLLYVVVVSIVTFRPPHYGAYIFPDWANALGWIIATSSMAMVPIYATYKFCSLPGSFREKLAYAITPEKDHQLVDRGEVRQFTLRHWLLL
Chain of Sodium-dependent dopamine transporter (P23977 whole entry): as above
Chain of Sodium-dependent serotonin transporter (Rattus norvegicus) (P31652 whole entry): as the sequence (P31652 whole entry) above

As a reminder, the EC50 is the midpoint of the concentration-response curve. Take `CN[C@H](C)Cc1ccc2c(c1)OCCO2`: the results for the %max in assay [1], in assay [2] and in assay [4] were 106%, 97% and 85%, respectively. Moreover, the half-maximal effective concentration (EC50) turned out to be 573 nM in assay [3], 14600 nM in assay [5] and 1950 nM in assay [6].
On to `CNC(C)C(=O)c1ccc2c(c1)OCO2` (racemic) [METHYLONE], for which the EC50 worked out at 242 nM in assay [3], 133 nM in assay [5] and 152 nM in assay [6].
`CNC(C)Cc1ccc2c(c1)OCO2` (racemic) [MIDOMAFETAMINE]: the %max in assay [1] was found to be 99%; in assay [2] it was 98%; in assay [4] it was 95%. Moreover, the EC50 is 61 nM in assay [3], 75 nM in assay [5] and 72 nM in assay [6].
With `CN[C@@H](C)Cc1ccc2c(c1)OCCO2`, the values for the %max in assay [1], in assay [2] and in assay [4] were 103%, 96% and 94%, respectively. In addition, the EC50 in assay [3] was 91 nM; in assay [5] it was 276 nM; in assay [6], 239 nM.
`CNC(C)C(=O)c1ccc2c(c1)OCCO2` (racemic): the values for the %max in assay [1], in assay [2] and in assay [4] were 105%, 105% and 84%, respectively. For the same molecule, the concentration giving a half-maximal response (EC50) in assay [3] came out at 347 nM; in assay [5] it was 496 nM; in assay [6] it was 327 nM.
As for `CNC(C)Cc1ccc2c(c1)OCCO2` (racemic), the %max in assay [1] is 108%; in assay [2], 102%; in assay [4], 91%. The Ratio EC50 in assay [7] is 6; in assay [8], 3. For the same molecule, the EC50 in assay [3] turned out to be 117 nM; in assay [5] it was 597 nM; in assay [6] it was 325 nM.
